According to the M2OR odorant receptor database:

Legend:
Settings in all cases: stereoisomer not certain
[1] = target: T1, UniProt Q8VGZ2
T1 sequence (whole entry): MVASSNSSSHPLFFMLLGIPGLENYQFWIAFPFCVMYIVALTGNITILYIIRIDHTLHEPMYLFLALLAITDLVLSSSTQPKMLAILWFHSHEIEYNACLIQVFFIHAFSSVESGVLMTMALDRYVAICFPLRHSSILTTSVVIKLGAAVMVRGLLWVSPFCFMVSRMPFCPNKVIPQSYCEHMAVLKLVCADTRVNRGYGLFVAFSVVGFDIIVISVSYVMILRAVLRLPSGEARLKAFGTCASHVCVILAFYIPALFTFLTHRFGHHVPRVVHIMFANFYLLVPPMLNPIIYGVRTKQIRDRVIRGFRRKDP
Procedure, shortened: (§1)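 Transient luciferase assays in mammalian cell lines were common, though methods varied by source. The values come from published papers and their supplementary material, with extra details from the original authors when needed. Responsive refers to a measured signal the original authors judged statistically different from baseline, and non-responsive (inactive) to the remainder.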

[2] = target: T2, UniProt Q8VGZ7
T2 sequence (whole entry): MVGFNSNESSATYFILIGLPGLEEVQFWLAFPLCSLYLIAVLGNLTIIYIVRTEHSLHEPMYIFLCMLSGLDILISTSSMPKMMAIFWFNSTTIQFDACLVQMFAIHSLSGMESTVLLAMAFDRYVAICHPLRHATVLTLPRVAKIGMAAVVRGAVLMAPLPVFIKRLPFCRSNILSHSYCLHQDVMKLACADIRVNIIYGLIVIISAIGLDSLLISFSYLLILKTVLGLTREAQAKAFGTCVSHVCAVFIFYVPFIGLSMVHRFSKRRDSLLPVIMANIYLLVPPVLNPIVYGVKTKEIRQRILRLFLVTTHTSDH
Procedure, shortened: as §1

[3] = target: T3, UniProt Q8VH16
T3 sequence (whole entry): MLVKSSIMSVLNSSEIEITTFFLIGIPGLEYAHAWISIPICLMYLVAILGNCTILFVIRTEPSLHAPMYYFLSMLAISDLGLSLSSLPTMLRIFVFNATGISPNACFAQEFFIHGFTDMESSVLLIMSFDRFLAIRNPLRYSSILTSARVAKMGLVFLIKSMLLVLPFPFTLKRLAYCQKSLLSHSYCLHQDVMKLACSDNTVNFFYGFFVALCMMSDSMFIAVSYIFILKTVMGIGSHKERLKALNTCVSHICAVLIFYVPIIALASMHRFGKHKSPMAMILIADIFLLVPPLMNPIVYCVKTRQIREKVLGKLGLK
Procedure, shortened: as §1

[4] = target: T4, UniProt Q8VH20
T4 sequence (whole entry): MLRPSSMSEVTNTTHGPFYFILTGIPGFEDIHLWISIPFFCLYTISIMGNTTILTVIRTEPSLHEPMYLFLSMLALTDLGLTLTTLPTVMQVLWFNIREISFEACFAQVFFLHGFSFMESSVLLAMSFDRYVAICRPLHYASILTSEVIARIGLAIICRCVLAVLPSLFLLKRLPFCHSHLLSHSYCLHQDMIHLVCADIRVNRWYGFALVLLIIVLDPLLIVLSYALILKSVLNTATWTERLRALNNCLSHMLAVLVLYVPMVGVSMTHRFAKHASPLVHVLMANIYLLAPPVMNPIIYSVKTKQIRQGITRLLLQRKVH
Procedure, shortened: as §1

[5] = target: T5, UniProt Q8VH21
T5 sequence (whole entry): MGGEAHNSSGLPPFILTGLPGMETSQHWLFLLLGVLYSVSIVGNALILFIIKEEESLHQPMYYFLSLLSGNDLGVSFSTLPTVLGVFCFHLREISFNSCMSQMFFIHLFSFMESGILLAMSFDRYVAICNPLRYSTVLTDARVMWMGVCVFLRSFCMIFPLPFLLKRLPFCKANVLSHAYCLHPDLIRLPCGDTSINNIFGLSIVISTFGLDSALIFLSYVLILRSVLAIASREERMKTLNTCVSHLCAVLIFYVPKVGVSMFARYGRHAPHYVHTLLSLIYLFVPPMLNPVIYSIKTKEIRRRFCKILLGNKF
Procedure, shortened: as §1

[6] = target: T6, UniProt Q924H8
T6 sequence (whole entry): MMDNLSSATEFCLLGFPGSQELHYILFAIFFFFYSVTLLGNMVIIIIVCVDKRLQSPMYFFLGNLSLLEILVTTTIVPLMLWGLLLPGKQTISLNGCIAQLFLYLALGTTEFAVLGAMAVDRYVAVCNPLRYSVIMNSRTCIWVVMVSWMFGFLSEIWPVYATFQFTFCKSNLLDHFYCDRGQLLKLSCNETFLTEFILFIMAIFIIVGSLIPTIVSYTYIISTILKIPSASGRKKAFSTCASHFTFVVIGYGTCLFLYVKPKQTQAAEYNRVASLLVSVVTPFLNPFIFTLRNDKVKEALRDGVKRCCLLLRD
Procedure, shortened: as §1

[7] = target: T7, UniProt Q8VGX8
T7 sequence (whole entry): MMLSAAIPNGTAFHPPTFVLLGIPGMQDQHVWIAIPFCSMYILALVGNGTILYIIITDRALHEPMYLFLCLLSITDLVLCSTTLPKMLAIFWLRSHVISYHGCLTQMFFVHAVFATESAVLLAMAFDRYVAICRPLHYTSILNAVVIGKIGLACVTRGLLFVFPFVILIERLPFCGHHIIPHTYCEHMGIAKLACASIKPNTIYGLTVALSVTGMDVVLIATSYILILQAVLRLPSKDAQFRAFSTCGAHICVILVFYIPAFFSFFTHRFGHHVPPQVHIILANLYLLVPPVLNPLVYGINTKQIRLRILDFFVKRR
Procedure, shortened: as §1

[8] = target: T8, UniProt Q8VGY6
T8 sequence (whole entry): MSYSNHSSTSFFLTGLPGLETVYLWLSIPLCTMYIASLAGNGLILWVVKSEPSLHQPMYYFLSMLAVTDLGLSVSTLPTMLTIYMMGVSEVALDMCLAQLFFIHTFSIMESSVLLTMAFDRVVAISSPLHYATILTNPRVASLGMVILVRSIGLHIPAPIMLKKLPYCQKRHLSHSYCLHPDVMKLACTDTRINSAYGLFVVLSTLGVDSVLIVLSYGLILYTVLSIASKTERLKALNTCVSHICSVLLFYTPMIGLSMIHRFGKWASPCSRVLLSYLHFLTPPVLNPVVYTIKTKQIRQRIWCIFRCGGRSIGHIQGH
Procedure, shortened: as §1

[9] = target: T9, UniProt Q8VH10
T9 sequence (whole entry): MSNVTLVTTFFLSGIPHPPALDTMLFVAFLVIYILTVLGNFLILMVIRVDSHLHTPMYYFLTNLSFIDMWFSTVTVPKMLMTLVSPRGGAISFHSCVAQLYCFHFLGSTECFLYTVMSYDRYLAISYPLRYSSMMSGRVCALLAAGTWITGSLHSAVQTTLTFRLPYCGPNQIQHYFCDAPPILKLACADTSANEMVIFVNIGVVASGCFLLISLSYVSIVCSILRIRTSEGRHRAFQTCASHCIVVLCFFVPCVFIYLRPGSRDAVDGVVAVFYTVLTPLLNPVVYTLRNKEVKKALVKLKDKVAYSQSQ
Procedure, shortened: as §1

[10] = target: T10, UniProt Q8VH18
T10 sequence (whole entry): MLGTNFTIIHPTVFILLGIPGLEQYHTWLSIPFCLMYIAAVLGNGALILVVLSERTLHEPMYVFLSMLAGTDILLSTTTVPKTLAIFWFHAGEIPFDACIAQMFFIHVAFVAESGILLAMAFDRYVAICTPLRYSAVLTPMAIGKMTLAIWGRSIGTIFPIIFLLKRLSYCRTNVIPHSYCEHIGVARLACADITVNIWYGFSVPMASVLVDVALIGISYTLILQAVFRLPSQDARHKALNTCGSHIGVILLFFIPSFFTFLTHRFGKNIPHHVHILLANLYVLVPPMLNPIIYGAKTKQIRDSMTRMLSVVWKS
Procedure, shortened: as §1

[11] = target: T11, UniProt Q924X8
T11 sequence (whole entry): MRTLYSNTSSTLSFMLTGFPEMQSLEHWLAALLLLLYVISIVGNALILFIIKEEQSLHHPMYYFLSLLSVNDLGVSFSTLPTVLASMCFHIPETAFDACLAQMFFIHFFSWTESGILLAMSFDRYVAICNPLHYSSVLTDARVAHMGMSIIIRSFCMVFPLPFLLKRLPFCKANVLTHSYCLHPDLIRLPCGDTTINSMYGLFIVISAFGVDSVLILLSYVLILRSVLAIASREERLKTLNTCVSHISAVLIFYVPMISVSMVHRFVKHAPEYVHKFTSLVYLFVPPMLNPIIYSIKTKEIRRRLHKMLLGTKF
Procedure, shortened: as §1

[12] = target: T12, UniProt Q99NH4
T12 sequence (whole entry): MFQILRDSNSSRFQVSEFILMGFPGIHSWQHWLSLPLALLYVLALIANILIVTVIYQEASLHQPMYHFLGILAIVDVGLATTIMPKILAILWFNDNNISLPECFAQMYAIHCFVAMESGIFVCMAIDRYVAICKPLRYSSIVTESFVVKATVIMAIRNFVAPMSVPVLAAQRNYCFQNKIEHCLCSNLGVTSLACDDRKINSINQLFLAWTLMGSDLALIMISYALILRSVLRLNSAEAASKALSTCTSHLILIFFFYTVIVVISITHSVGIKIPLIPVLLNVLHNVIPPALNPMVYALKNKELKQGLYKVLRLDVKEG
Procedure, shortened: as §1

[13] = target: T13, UniProt Q9EPN9
T13 sequence (whole entry): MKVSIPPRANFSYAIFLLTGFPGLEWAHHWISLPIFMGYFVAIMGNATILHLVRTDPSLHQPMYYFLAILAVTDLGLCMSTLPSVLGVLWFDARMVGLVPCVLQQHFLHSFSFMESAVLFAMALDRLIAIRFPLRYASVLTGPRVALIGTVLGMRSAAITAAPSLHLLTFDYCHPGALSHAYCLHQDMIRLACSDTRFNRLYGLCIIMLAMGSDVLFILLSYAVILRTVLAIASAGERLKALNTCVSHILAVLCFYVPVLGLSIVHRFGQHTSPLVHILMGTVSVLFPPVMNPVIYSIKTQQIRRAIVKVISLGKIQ
Procedure, shortened: as §1

[14] = target: UniProt Q9R0K2
UniProt Q9R0K2, sequence (Q9R0K2 as listed by the source): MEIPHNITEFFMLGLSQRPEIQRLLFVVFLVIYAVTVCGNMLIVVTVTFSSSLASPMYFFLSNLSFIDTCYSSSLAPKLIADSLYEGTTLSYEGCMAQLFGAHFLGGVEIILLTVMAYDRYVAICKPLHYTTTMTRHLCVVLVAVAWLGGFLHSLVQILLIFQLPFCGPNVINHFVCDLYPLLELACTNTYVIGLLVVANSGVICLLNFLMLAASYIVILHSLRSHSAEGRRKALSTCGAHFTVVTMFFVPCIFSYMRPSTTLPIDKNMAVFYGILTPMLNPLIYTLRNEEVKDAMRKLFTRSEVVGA
Procedure, shortened: as §1

[15] = target: T14, UniProt Q9WU86
T14 sequence (whole entry): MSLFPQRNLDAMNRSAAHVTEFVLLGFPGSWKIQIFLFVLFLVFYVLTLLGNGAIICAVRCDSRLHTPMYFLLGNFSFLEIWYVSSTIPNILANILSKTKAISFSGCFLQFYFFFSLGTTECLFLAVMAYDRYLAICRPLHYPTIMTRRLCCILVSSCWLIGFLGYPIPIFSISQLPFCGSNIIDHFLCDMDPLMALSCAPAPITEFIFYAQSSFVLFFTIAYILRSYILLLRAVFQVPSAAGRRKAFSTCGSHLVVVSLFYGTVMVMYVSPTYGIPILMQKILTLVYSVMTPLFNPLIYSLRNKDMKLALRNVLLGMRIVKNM
Procedure, shortened: as §1

[16] = target: T15, UniProt Q9WU94
T15 sequence (whole entry): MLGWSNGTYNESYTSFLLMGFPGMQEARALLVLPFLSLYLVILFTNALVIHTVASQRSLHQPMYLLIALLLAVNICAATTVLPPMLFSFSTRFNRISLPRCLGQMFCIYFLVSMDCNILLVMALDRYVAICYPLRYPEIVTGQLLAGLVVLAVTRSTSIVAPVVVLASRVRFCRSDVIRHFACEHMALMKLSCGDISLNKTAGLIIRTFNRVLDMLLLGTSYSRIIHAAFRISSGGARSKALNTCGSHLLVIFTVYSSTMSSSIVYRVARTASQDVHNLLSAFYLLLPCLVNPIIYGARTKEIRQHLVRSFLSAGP
Procedure, shortened: as §1

[17] = target: T16, UniProt Q9WVD7
T16 sequence (whole entry): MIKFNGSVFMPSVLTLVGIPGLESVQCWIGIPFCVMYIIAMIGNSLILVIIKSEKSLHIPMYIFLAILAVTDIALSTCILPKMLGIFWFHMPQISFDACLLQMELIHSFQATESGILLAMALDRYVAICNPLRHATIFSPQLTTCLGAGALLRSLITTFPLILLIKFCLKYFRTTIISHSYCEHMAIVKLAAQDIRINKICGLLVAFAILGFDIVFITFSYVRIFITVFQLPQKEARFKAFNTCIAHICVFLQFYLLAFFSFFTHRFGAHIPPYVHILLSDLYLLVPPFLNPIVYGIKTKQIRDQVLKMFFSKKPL
Procedure, shortened: as §1

Measured: odorant receptor agonist call

CC1(C)CC(=O)CC(=O)C1
inactive: [1] | [2] | [3] | [4] | [5] | [6]

CCCCCO
not listed: [3] | [5] | [6]
inactive: all other assays above

CCc1nccnc1CC
inactive: [1] | [2] | [3] | [4] | [5] | [6]

c1ccc2ncccc2c1
inactive: [1] | [2] | [3] | [4] | [5] | [6]

OCCCCCCCCCO
inactive: [1] | [2] | [3] | [4] | [5] | [6]

CCC(C(=O)O)c1ccccc1 (stereo not drawn)
inactive: [7] | [8] | [1] | [2] | [9] | [4] | [14] | [15]
active: [13]

O=C([O-])CCCCC(=O)[O-].[H+].[H+]
active: [11]
inactive: [7] | [10] | [12] | [16] | [17]

O=c1ccc2ccccc2o1
inactive: [7] | [8] | [1] | [2] | [9] | [4] | [13] | [14]
active: [15]

CCCC=O
inactive: [1] | [2] | [3] | [4] | [5] | [6]

CCCCCCC(=O)[O-].[H+]
active: [7] | [1] | [10] | [4] | [17]
not listed: [3] | [5] | [6] | [12]
inactive: all other assays above

CCCCCOC(=O)CC
inactive: [1] | [2] | [3] | [4] | [5] | [6]

O=C(O)CCCCCC(=O)O
active: [11]
inactive: [7] | [10] | [12] | [16] | [17]

O=C(O)CCCBr
active: [11]
inactive: [7] | [10] | [12] | [16] | [17]

Cc1ccc(C(C)C)c(O)c1
inactive: [1] | [2] | [3] | [4] | [5] | [6]

COc1ccccc1
inactive: [1] | [2] | [3] | [4] | [5] | [6]

CCCCCCC=CC=O
inactive: [1] | [2] | [3] | [4] | [5] | [6]

COc1nccnc1C
inactive: [1] | [2] | [3] | [4] | [5] | [6]
